Article PMC9380797 (Indian Journal of Nuclear Medicine : IJNM : The Official …, 2022)

Key:
Paper electrophoresis = assay type: physicochemical; settings: 300V, 1 h
Summary of the method: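 Radio-complex spotted at the central point of Whatman No. 1 paper, with sodium phosphate buffer as the mobile phase. Strip dried after the run and activity along it counted in a well-type gamma scintillation […]; the direction of migration indicates charge.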

[1] = Bio-distribution in MNU + TP treated rats; assay type: in vivo, rat; settings: for percent-specific uptake in the prostate: MNU + TP treated (carcinogen-induced) rats; for ID/g Bladder / ID/g Bone / ID/g Brain / ID/g Heart / ID/g Kidney / ID/g Large intestine / ID/g Liver / ID/g Lung / ID/g Muscle / ID/g Prostate / ID/g Small intestine / ID/g Spleen / ID/g Stomach / ID/g Thyroid: MNU + TP treated rats
[2] = Stability of the radio-complex with pH and time at room temperature; assay type: physicochemical
Summary of the method: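 Labelling: 7.4 MBq pertechnetate added to 20 µg test compound (10% ethanol) with 40 µg SnCl2·2H2O, pH 7, 10 min at room temperature in the dark. pH varied from 2 to 10 and room-temperature stability followed over time. Purity by ITLC: acetone (free pertechnetate) and pyridine:acetic acid:water 3:5:1.5 (hydrolysed fraction); strips counted with a gamma probe. Triplicates, one-way ANOVA.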

Substance: Tc-99m-17-oxo-17a-aza-D-homo-5-androsten-3 β-ylphenoxyacetate [Tc-99m-17a-aza steroid]
- charge of the radio-complex (Paper electrophoresis): neutral
- percent-specific uptake in the prostate ([1]; 1 h after administration): 0.913%
- percent-specific uptake in the prostate ([1]; 2 h after administration): 0.825%
- percent-specific uptake in the prostate ([1]; 4 h after administration): 0.857%
- percent-specific uptake in the prostate ([1]; 6 h after administration): 0.673%
- ID/g Bladder ([1]; First h): 1.465±0.175 ID/g
- ID/g Bladder ([1]; Fourth h): 0.897±0.456 ID/g
- ID/g Bladder ([1]; Second h): 0.979±0.247 ID/g
- ID/g Bladder ([1]; Sixth h): 0.871±0.578 ID/g
- ID/g Bone ([1]; First h): 0.437±0.237 ID/g
- ID/g Bone ([1]; Fourth h): 2.24±1.062 ID/g
- ID/g Bone ([1]; Second h): 1.381±0.609 ID/g
- ID/g Bone ([1]; Sixth h): 2.038±1.163 ID/g
- ID/g Brain ([1]; First h): 0.139±0.124 ID/g
- ID/g Brain ([1]; Fourth h): 0.149±0.085 ID/g
- ID/g Brain ([1]; Second h): 0.257±0.139 ID/g
- ID/g Brain ([1]; Sixth h): 0.132±0.048 ID/g
- ID/g Heart ([1]; First h): 0.045±0.036 ID/g
- ID/g Heart ([1]; Fourth h): 0.231±0.171 ID/g
- ID/g Heart ([1]; Second h): 0.404±0.217 ID/g
- ID/g Heart ([1]; Sixth h): 0.337±0.054 ID/g
- ID/g Kidney ([1]; First h): 6.283±0.746 ID/g
- ID/g Kidney ([1]; Fourth h): 7.836±1.861 ID/g
- ID/g Kidney ([1]; Second h): 7.37±1.162 ID/g
- ID/g Kidney ([1]; Sixth h): 8.08±1.784 ID/g
- ID/g Large intestine ([1]; First h): 0.264±0.121 ID/g
- ID/g Large intestine ([1]; Fourth h): 0.878±0.439 ID/g
- ID/g Large intestine ([1]; Second h): 0.383±0.034 ID/g
- ID/g Large intestine ([1]; Sixth h): 0.973±0.641 ID/g
- ID/g Liver ([1]; First h): 3.48±0.676 ID/g
- ID/g Liver ([1]; Fourth h): 8.693±0.784 ID/g
- ID/g Liver ([1]; Second h): 6.767±0.496 ID/g
- ID/g Liver ([1]; Sixth h): 9.673±0.457 ID/g
- ID/g Lung ([1]; First h): 2.903±0.553 ID/g
- ID/g Lung ([1]; Fourth h): 1.263±0.253 ID/g
- ID/g Lung ([1]; Second h): 2.44±0.216 ID/g
- ID/g Lung ([1]; Sixth h): 1.2±0.07 ID/g
- ID/g Muscle ([1]; First h): 0.097±0.075 ID/g
- ID/g Muscle ([1]; Fourth h): 0.330±0.194 ID/g
- ID/g Muscle ([1]; Second h): 0.262±0.023 ID/g
- ID/g Muscle ([1]; Sixth h): 0.310±0.022 ID/g
- ID/g Prostate ([1]; First h): 0.913±0.172 ID/g
- ID/g Prostate ([1]; Fourth h): 0.857±0.091 ID/g
- ID/g Prostate ([1]; Second h): 0.825±0.110 ID/g
- ID/g Prostate ([1]; Sixth h): 0.673±0.064 ID/g
- ID/g Small intestine ([1]; First h): 0.482±0.554 ID/g
- ID/g Small intestine ([1]; Fourth h): 0.400±0.015 ID/g
- ID/g Small intestine ([1]; Second h): 0.563±0.037 ID/g
- ID/g Small intestine ([1]; Sixth h): 0.378±0.193 ID/g
- ID/g Spleen ([1]; First h): 3.873±0.600 ID/g
- ID/g Spleen ([1]; Fourth h): 4.61±0.026 ID/g
- ID/g Spleen ([1]; Second h): 6.76±0.911 ID/g
- ID/g Spleen ([1]; Sixth h): 8.77±0.645 ID/g
- ID/g Stomach ([1]; First h): 0.142±0.038 ID/g
- ID/g Stomach ([1]; Fourth h): 0.112±0.033 ID/g
- ID/g Stomach ([1]; Second h): 0.091±0.029 ID/g
- ID/g Stomach ([1]; Sixth h): 0.069±0.023 ID/g
- ID/g Thyroid ([1]; First h): 0.356±0.163 ID/g
- ID/g Thyroid ([1]; Fourth h): 0.654±0.099 ID/g
- ID/g Thyroid ([1]; Second h): 0.698±0.037 ID/g
- ID/g Thyroid ([1]; Sixth h): 0.684±0.198 ID/g
- percent radiochemical purity ([2]; pH 2): 92.72%
- percent radiochemical purity ([2]; pH 4): 97.24%
- percent radiochemical yield ([2]; pH 10): 86.84%
